Experimental data reported in ChEMBL document CHEMBL1135679, “Potent delta-opioid receptor agonists containing the Dmt-Tic pharmacophore” (J Med Chem, 2002).
Square brackets hold non-standard residues; d marks the D form. Peptide text beside a SMILES is read from it. Dmt = Cc1cc(O)cc(C)c1C[C@H](N)C(=O)O; Tic = O=C(O)[C@@H]1Cc2ccccc2CN1

Assays:
[1] = target: Delta-type opioid receptor (Mus musculus, UniProt P32300); assay: In vitro inhibitory activity against electrically evoked contractions of in mouse vas deferens (MVD); format: functional, tissue-based
Mu-type opioid receptor [2] = target: Mu-type opioid receptor (Cavia porcellus, UniProt P97266); assay: In vitro inhibitory activity against electrically evoked contractions of guinea pig ileum (GPI); format: functional, tissue-based
Method in brief: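 Isolated tissue bioassay. IC50 read from concentration–response curves of agonist inhibition. Mean ± SE of at least five fresh tissue samples, with an internal standard peptide run for each tissue.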

[3] = target: Delta-type opioid receptor (Mus musculus) (UniProt P32300); conditions: Vas deferens
Mu-type opioid receptor [4] = target: Mu-type opioid receptor (Rattus norvegicus, UniProt P33535); assay: Inhibition of [3H]DAGO binding to Opioid receptor mu 1 of rat brain P2 synaptosomes; format: subcellular
Method in brief: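 Competition binding on rat brain P2 synaptosomes. Synaptosomes were preincubated 60 min at room temperature in 0.1 M NaCl, 0.4 mM GDP, 50 mM HEPES pH 7.5 and 50 µg/mL soybean trypsin inhibitor to strip endogenous opioids, then washed, stored at -80 °C, and labelled with [3H]DAGO. Incubation ran 2 h at room temperature to equilibrium. Nonspecific binding was set with 2 µM unlabelled peptide. Bound ligand was collected by GF/C filtration and counted. Five to eight doses in duplicate, 3–5 repetitions on separate preparations, mean ± SE. Ki by Cheng–Prusoff.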

[5] = target: Delta-type opioid receptor (Rattus norvegicus, UniProt P33533); assay: Inhibition of [3H]DPDPE binding to Opioid receptor delta 1 of rat brain P2 synaptosomes; format: subcellular
Method in brief: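 Rat brain P2 synaptosomes, pretreated 60 min at room temperature in 0.1 M NaCl, 0.4 mM GDP, 50 mM HEPES pH 7.5 and 50 µg/mL trypsin inhibitor, then washed and frozen at -80 °C. Competition against [3H]DPDPE for 2 h at room temperature. Nonspecific binding defined with 2 µM unlabelled peptide. Filtered on GF/C and counted. Five to eight doses in duplicate, 3–5 independent preparations, mean ± SE. Ki via Cheng–Prusoff.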

[6] = Relative binding to mu and delta opioid receptors (ratio of Ki)
[7] = target: Delta-type opioid receptor (Mus musculus) (UniProt P32300); assay: In vitro inhibitory activity against electrically evoked contractions of the mouse vas deferens (MVD); format: functional, tissue-based

Mu-type opioid receptor (Cavia porcellus, UniProt P97266), sequence (P97266 whole entry): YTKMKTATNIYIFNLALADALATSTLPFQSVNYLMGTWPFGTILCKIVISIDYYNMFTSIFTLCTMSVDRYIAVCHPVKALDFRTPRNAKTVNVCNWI
Delta-type opioid receptor (Rattus norvegicus, UniProt P33533), sequence (P33533 whole entry): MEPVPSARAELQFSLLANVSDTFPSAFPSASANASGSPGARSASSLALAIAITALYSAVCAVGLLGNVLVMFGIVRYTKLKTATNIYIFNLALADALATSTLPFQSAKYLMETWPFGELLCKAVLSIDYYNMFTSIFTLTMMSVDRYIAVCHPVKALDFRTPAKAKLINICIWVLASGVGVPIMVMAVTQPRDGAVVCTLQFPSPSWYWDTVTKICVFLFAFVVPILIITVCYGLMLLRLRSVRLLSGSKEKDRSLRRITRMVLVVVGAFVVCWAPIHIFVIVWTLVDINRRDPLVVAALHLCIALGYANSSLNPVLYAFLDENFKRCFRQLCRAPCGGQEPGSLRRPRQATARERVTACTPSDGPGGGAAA
Mu-type opioid receptor (Rattus norvegicus, UniProt P33535), sequence (P33535 whole entry): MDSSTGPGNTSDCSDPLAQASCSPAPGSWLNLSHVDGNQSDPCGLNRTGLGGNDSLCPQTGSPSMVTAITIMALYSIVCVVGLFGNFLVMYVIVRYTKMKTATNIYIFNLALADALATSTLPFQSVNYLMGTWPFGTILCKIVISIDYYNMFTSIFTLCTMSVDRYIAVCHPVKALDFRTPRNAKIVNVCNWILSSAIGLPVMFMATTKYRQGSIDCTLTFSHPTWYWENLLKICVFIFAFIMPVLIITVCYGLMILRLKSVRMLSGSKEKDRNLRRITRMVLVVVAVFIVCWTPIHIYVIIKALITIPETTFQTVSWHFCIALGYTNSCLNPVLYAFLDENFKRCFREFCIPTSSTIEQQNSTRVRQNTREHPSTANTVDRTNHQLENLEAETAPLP
Delta-type opioid receptor (Mus musculus), sequence (P32300 whole entry): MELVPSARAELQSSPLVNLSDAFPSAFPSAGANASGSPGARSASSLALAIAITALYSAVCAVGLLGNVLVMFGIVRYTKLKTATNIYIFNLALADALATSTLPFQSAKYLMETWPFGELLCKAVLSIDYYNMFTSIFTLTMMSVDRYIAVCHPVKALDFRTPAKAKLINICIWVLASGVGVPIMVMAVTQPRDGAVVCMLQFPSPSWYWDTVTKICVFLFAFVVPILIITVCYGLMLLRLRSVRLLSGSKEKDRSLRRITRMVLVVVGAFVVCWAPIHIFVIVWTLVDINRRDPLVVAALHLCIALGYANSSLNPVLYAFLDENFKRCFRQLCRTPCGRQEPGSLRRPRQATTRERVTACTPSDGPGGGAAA
Delta-type opioid receptor (Mus musculus, UniProt P32300), sequence (P32300 whole entry): as above

| Structure (SMILES) | IC50 [1] | IC50 (Mu-type opioid receptor [2]) | Ke [3] | Ki (Mu-type opioid receptor [4]) | Ki [5] | Selectivity [6] | Ke [7] |
| --- | --- | --- | --- | --- | --- | --- | --- |
| Cc1cc(O)cc(C)c1C[C@H](N)C(=O)N1Cc2ccccc2C[C@H]1C(=O)NCc1nc2ccccc2[nH]1 | 0.035 nM | 40.7 nM | – | – | – | – | – |
| Cc1cc(O)cc(C)c1C[C@H](N)C(=O)N1Cc2ccccc2C[C@H]1C(=O)N[C@H](C)C(N)=O (H-[Dmt]-[Tic]-[dA]-NH2) | – | > 10000 nM | 25.1 nM | 47.5 nM | 0.301 nM | 158 | – |
| Cc1cc(O)cc(C)c1C[C@H](N)C(=O)N1Cc2ccccc2C[C@H]1C(=O)N[C@@H](CC(N)=O)C(=O)O (H-[Dmt]-[Tic]-Asn-OH) | – | > 10000 nM | 5.88 nM | 80.3 nM | 1.1 nM | 73 | – |
| Cc1cc(O)cc(C)c1C[C@H](N)C(=O)N1Cc2ccccc2C[C@H]1C(=O)NCCc1nc2ccccc2[nH]1 | – | 108 nM | 4.78 nM | – | – | 82 | – |
| C[C@@H](NC(=O)[C@@H](N)Cc1ccc(O)cc1)C(=O)N[C@@H](Cc1ccccc1)C(=O)NCC(=O)N[C@@H](Cc1ccc(O)cc1)C(=O)N1CCC[C@H]1C(=O)N[C@@H](CO)C(N)=O [DERMORPHIN] | – | 1.21 nM | – | 1.22 nM | – | – | – |
| Cc1cc(O)cc(C)c1C[C@H](N)C(=O)N1Cc2ccccc2C[C@H]1C(=O)N[C@@H](C)c1nc2ccccc2[nH]1 | – | 71.7 nM | – | 0.411 nM | 0.063 nM | 6.5 | – |
| Cc1cc(O)cc(C)c1C[C@H](N)C(=O)N1Cc2ccccc2C[C@H]1C(=O)N[C@@H](Cc1nc2ccccc2[nH]1)C(=O)O | 0.015 nM | 1560 nM | – | 21.7 nM | 0.042 nM | 516 | – |
| Cc1cc(O)cc(C)c1C[C@H](N)C(=O)N1Cc2ccccc2C[C@H]1C(=O)N[C@@H](C)C(N)=O (H-[Dmt]-[Tic]-Ala-NH2) | – | – | 10 nM | – | – | 195 | – |
| CC(C)[C@H](NC(=O)[C@H](CC(=O)O)NC(=O)[C@H](Cc1ccccc1)NC(=O)[C@H](C)NC(=O)[C@@H](N)Cc1ccc(O)cc1)C(=O)N[C@H](C(=O)NCC(=O)O)C(C)C | 0.3 nM | > 1200 nM | – | 272 nM | 0.24 nM | 1140 | – |
| Cc1cc(O)cc(C)c1C[C@H](N)C(=O)N1Cc2ccccc2C[C@H]1C(=O)N[C@H](C)c1nc2ccccc2[nH]1 | 0.026 nM | 6.36 nM | – | 0.233 nM | 0.047 nM | 5 | – |
| Cc1cc(O)cc(C)c1C[C@H](N)C(=O)N1Cc2ccccc2C[C@H]1C(=O)N[C@@H](CC(=O)O)C(N)=O (H-[Dmt]-[Tic]-Asp-NH2) | – | > 10000 nM | – | 2560 nM | 0.289 nM | 8880 | 7.58 nM |
| Cc1cc(O)cc(C)c1C[C@H](N)C(=O)N1Cc2ccccc2C[C@H]1C(=O)N[C@@H](CC(=O)O)c1nc2ccccc2[nH]1 | – | – | – | – | – | 122 | – |
